This note sets out measurements from ChEMBL document CHEMBL1135464, “3-Aryl-2-quinolone derivatives: synthesis and characterization of in vitro and in vivo antitumor effects with emphasis on a new therapeutical target connected with cell migration” (J Med Chem, 2002).

The subject of data set [1] is Mus musculus. The experiment in a line: Evaluated in vivo for maximum tolerated dose (MTD/4) using MXT mouse mammary adenocarcinoma model. The class given is functional. The essentials: (§1)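 MXT-HS hormone-sensitive mammary adenocarcinoma maintained by monthly s.c. transplantation in 6-week-old female B6D2F1 mice. Doses are set as fractions of the MTD. Drugs given i.p.; ETO and DOX 9 times, the quinolone 20 times. Nine mice per group. Tumor area (mm2) is the product of the two largest perpendicular caliper diameters, measured weekly. Mean ± SEM; Mann-Whitney test.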

The subject of data set [2] is Mus musculus. As to the kind of experiment: Evaluated in vivo for maximum tolerated dose (MTD/2) using MXT mouse mammary adenocarcinoma model. The format is functional. The essentials:
as §1

The test system of data set [3] is Mus musculus. As to the kind of experiment: Evaluated in vivo for maximum tolerated dose (MTD16) using MXT mouse mammary adenocarcinoma model. The format is functional. The method, boiled down: as §1
Data set [4] concerns Mus musculus. As to the kind of experiment: Evaluated in vivo for maximum tolerated dose (MTD/8) using MXT mouse mammary adenocarcinoma model. The class given is functional. The essentials:
as §1

Another data set deals with HCT-15. As to the kind of experiment: Cytotoxicity against HCT-15 colon cell line using MTT colorimetric assay. The format is functional, cell-based. The settings on record: Homo sapiens. The essentials: (§2)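 Human tumour lines from ATCC were grown at 37 °C in sealed dishes in MEM with 5% FCS. Cells were seeded at 40000 cells/mL in 96-well plates and left 24 h to plate. Each drug was then tested at six concentrations from 10^-5 to 10^-9 M. Growth was read by colorimetric MTT assay.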

For another data set, the system named is U-87 MG. The experiment in a line: Cytotoxicity against U-87 MG glioblastomas using MTT colorimetric assay. The conditions noted are these: Homo sapiens. The format is functional, cell-based, U-87MG ATCC. The essentials: as §2
(In general: Tetrazolium assays rely on reduction of a dye to a coloured formazan, in cell work by metabolically active cells.)

The next data set has as its system U373 MG. The experiment in a line: Cytotoxicity against U-373 MG glioblastomas using MTT colorimetric assay. The format is functional, cell-based, U-373MG ATCC. The conditions noted are these: Homo sapiens. The essentials:
as §2

A further data set concerns MCF7. The experiment in a line: Cytotoxicity against Breast cancer cell line MCF-7 using MTT colorimetric assay. The class given is functional, cell-based. The settings on record: Homo sapiens. The method, boiled down: as §2
The next data set relates to J82. The experiment in a line: Cytotoxicity against J82 bladder cell lines using MTT colorimetric assay at 1x 10 E-5. The conditions noted are these: Homo sapiens. The format is functional, cell-based. The essentials:
as §2

In a further data set the test system is A549. The experiment in a line: Cytotoxicity against A549 nonsmall lung cell line using MTT colorimetric assay. The class given is functional, cell-based. The conditions noted are these: Homo sapiens. The essentials:
as §2

For another data set, the system named is T-24. As to the kind of experiment: Cytotoxicity against T24 bladder cell lines using MTT colorimetric assay. The format is functional, cell-based. The settings on record: Homo sapiens. The method, boiled down:
as §2

Data set [5] in a line: Evaluated in vivo for maximum tolerated dose and found to be nontoxic. The class given is ADME, organism-based.
Another data set concerns T47D. As to the kind of experiment: Cytotoxicity against Breast cancer cell line T-47D using MTT colorimetric assay. The class given is functional, cell-based. The conditions noted are these: Homo sapiens. The method, boiled down:
as §2

A further data set relates to PC-3. The experiment in a line: Cytotoxicity against prostate cell line PC-3 using MTT colorimetric assay. The settings on record: Homo sapiens. The format is functional, cell-based. The essentials: as §2
The subject of the next data set is A-427. The experiment in a line: Cytotoxicity against A-427 nonsmall lung cell line using MTT colorimetric assay. The settings on record: Homo sapiens. The format is functional, cell-based. The essentials: as §2
The next data set deals with LoVo. As to the kind of experiment: Cytotoxicity measured on LoVo colon cell line using MTT colorimetric assay. The format is functional, cell-based. The settings on record: Homo sapiens. The essentials: as §2
The subject of the next data set is A 172. As to the kind of experiment: Cytotoxicity against A-172 glioblastomas using MTT colorimetric assay. The format is functional, cell-based. The conditions noted are these: Homo sapiens. The essentials:
as §2

Data set [6] concerns Mus musculus. As to the kind of experiment: Evaluated in vivo for maximum tolerated dose (MTD/8) using MXT mouse mammary adenocarcinoma model.
The subject of data set [7] is Mus musculus. As to the kind of experiment: Evaluated in vivo for maximum tolerated dose (MTD/2) using MXT mouse mammary adenocarcinoma model ( highly toxic).
Data set [8] relates to Mus musculus. The experiment in a line: Evaluated in vivo for maximum tolerated dose (MTD/4) using MXT mouse mammary adenocarcinoma model.
The subject of data set [9] is Mus musculus. As to the kind of experiment: Evaluated in vivo for maximum tolerated dose (MTD/16) using MXT mouse mammary adenocarcinoma model ( ineffective). The class given is ADME, organism-based. The method, boiled down:
as §1

`COc1cccc2c1C(=O)c1c(O)c3c(c(O)c1C2=O)C[C@@](O)(C(=O)CO)C[C@@H]3O[C@H]1C[C@H](N)[C@H](O)[C@H](C)O1` [DOXORUBICIN] came in with an MTD/4 with Mus musculus [1] of 2.5 mg/kg. This compound also had an MTD/2 in the data set with Mus musculus [2] of 5 mg/kg. Besides, the MTD/16 in the data set on Mus musculus [3] is 0.63 mg/kg. Besides, in the data set on Mus musculus [4], the MTD/8 came to 1.25 mg/kg.
As to `COc1ccc(-c2cc3c(OC)cc(OC)cc3n(CCC(=O)OCc3ccccc3)c2=O)cc1`, the IC50 in the data set on HCT-15, with U-87 MG, in the data set with U373 MG, with MCF7, in the data set with J82 and with A549 was above 10 µM throughout. The half-maximal inhibitory concentration (IC50) in the data set on T-24, in the data set with T47D, in the data set with PC-3, with A-427, in the data set with LoVo and in the data set on A 172 was above 10 µM in each case. The maximal tolerated dose (MTD) (commonly the highest dose tested that stayed within the study's limit of toxicity) in [5] was found to be 160 mg/kg.
Regarding `COc1cc([C@@H]2c3cc4c(cc3[C@@H](O[C@@H]3O[C@@H]5CO[C@@H](C)O[C@H]5[C@H](O)[C@H]3O)[C@H]3COC(=O)[C@H]23)OCO4)cc(OC)c1O` [ETOPOSIDE], the MTD/8 with Mus musculus [6] came to 10 mg/kg. In the data set on Mus musculus [7], this compound gave an MTD/2 of 40 mg/kg. Moreover, the MTD/4 in the data set with Mus musculus [8] was found to be 20 mg/kg. The same compound gave an MTD/16 in the data set with Mus musculus [9] of 5 mg/kg.
